Entries after “also recorded” stand apart in the source; their conditions may differ.
Legend:
[1] = target: T1, A10A2 hybrid protein (dimer) (Oryctolagus cuniculus, UniProt Q6SQH4, C83S); experiment: Fluorescence titration of acrylodan-labeled A10A2 with AHNAK5; format: binding, rabbit; conditions: shifted from near 495 nm; intensity decreased; pH 7.4
In short: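 Rabbit S100A10(C82S)–annexin A2 hybrid was made as a GST fusion in E. coli, cleaved with PreScission, and labelled with acrylodan. 167 nM labelled protein in 20 mM Tris-HCl, 120 mM NaCl, 1 mM DTT, pH 7.4, was stirred at room temperature. Peptide was added stepwise with 2 min stirring each. Excitation 375 nm, emission 400–600 nm, ΔF at 500 nm. Duplicate titrations were globally fit 1:1 for Kd.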

[2] = target: S100A10-annexin A2 hybrid protein (A10A2) dimer (Oryctolagus cuniculus, UniProt Q6SQH4, C83S); experiment: NMR titration; format: binding, rabbit; conditions: pH 7.0
[3] = target: T1, A10A2 hybrid protein (dimer); experiment: Isothermal titration calorimetry of AHNAK5 into A10A2; format: binding, rabbit
[4] = target: S100A10-annexin A2 (Oryctolagus cuniculus, UniProt Q6SQH4, C83S); experiment: Overall binding of AHNAK5 to S100A10-annexin A2; parameters: species or system rabbit; conditions: S100A10 without annexin A2 peptide; discussion statement
[5] = test system: S100A10; experiment: Fluorescence titration of acrylodan-labeled S100A10 with AHNAK5; format: binding, rabbit; conditions: absence of annexin A2 peptide
[6] = test system: S100A10; format: binding, rabbit; conditions: absence of annexin A2 peptide; data not shown
[7] = test system: A10A2; experiment: Peptide array of AHNAK C terminus probed with Alexa Fluor 680-A10A2; format: binding, rabbit; conditions: 18-residue peptides shifted by 3 residues, Alexa-A10A2 0.2 μM, 2 h, 700 nm
In short: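 330 spots of 18-residue AHNAK peptides (residues 4884–5890, 3-residue offset) were Fmoc-synthesized on […]. Membranes were methanol-hydrated, washed in TBS + 0.05% Tween, and blocked 1 h with skim milk. A10A2 is a rabbit S100A10(C82S)–annexin A2 hybrid made in E. coli.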

[8] = target: S100A10^C82S (rabbit S100A10 with Cys82 changed to Ser) (rabbit); experiment: native MS
[9] = target: S100A10^C82S-annexin A2 hybrid protein (A10A2) (rabbit | not stated); experiment: native MS
[10] = target: S100A10^C82S-annexin A2 hybrid protein (A10A2) (rabbit | not stated); experiment: ITC
[11] = target: acrylodan-labeled A10A2 hybrid protein (rabbit | not stated); experiment: other fluorescence titration
[12] = target: S100A10^C82S-annexin A2 hybrid protein (A10A2) (rabbit | not stated); experiment: NMR titration
[13] = target: non-covalent complex of S100A10 (C82S) dimer with two annexin A2 peptides (residues 1-15) (rabbit | not stated); experiment: native MS

Ac-GKVTFPKMKIPKFTFSGREL-NH2 [AHNAK5]
acrylodan-A10A2 fluorescence maximum upon addition of AHNAK5 [1]: 500 nm
exchange regime / peak doubling on AHNAK5 binding, A10A2 ([2]; 1H-15N HSQC, 0.5 mM A10A2 (protomer), 0.25 mM AHNAK5, 35 °C): disappearance of peaks from S100A10 and the appearance of new resonances on the slow exchange time scale; also recorded: resonances from the annexin A2 portion of A10A2 also exhibited peak doubling
stoichiometry AHNAK5 : A10A2 dimer, NMR ([2]; inflection point of peak intensity changes, 35 °C): one AHNAK5 peptide to one A10A2 dimer
entropy change ([3]; ITC): positive entropy change
ΔH (binding enthalpy) ([3]; ITC, 35 °C, pH 7.2): -41.9 ± 0.4 kJ/mol
ΔS (entropy change) ([3]; ITC, 35 °C, pH 7.2): 8.4 J/mol
n (binding sites), ITC ([3]; single binding site fit, 35 °C, pH 7.2): 1.02
interaction in experiments lacking annexin A2 peptide (summary) [4]: little or no observable interaction
interaction with S100A10, fluorescence [5]: little wavelength shift, suggestive of a poor interaction
interaction with S100A10 without annexin A2, NMR [6]: did not show an interaction between S100A10 and AHNAK5; also recorded: no evidence for interaction of AHNAK5 with S100A10 in the absence of annexin A2
precipitation during titration of S100A10 with AHNAK5 [6]: prone to precipitation
A10A2 binding in peptide array (intensity, words) [7]: strong interaction with A10A2

S100A10^C82S (rabbit S100A10 with Cys82 changed to Ser) (natural protein)
stoichiometry N [8]: 2

S100A10^C82S-annexin A2 hybrid protein (A10A2)
stoichiometry N [9]: 2

sequence a: AHNAK array region Thr4917–Gly4940 (overlapping 18-residue peptides) (TAPDVDLHLKAPKIGFSGPKLEGG)
A10A2 binding in peptide array (intensity, words) [7]: best interaction with A10A2

sequence b: AHNAK array region Asp4959–Pro4994; most intense spot 4968–4985 (DSPDINIEGPDVKIPKFKKPKFGFGAKSPKADIKSP)
A10A2 binding in peptide array (intensity, words) [7]: best interaction with A10A2; also recorded: most intense binding at any one spot

sequence c: AHNAK array region Pro5220–Ile5243 (PDVDLQGPEAKIKFPKFSMPKIGI)
A10A2 binding in peptide array (intensity, words) [7]: best interaction with A10A2

sequence d: AHNAK array region Asn5607–Ile5633 (NLDTSKFAGGLHFSGPKVEGGVKGGQI)
A10A2 binding in peptide array (intensity, words) [7]: best interaction with A10A2

sequence e: AHNAK array region Gly5652–Gly5675; most intense spot 5652–5669 (GSGKVTFPKMKIPKFTFSGRELVG)
A10A2 binding in peptide array (intensity, words) [7]: best interaction with A10A2; also recorded: most intense binding at any one spot

sequence f: AHNAK array region Ser5703–Thr5729 (SEVKLKKSKIKMPKFNFSKPKGKGGVT)
A10A2 binding in peptide array (intensity, words) [7]: best interaction with A10A2

sequence g: AHNAK array region Ala5757–Ser5780 (AEAEASSPKGKFSLFKSKKPRHRS)
A10A2 binding in peptide array (intensity, words) [7]: best interaction with A10A2

sequence h: AHNAK array region Leu5808–Glu5837 (LEGGKVKGKHGKLKFGTFGGLGSKSKGHYE)
A10A2 binding in peptide array (intensity, words) [7]: best interaction with A10A2

Ac-GKVTFPKMKIPKFTFSGREL-NH2 [AHNAK5 peptide (AHNAK residues Gly5654-Leu5673)]
Kd [10]: 28 nM
dH [10]: -41.9 kJ/mol
stoichiometry N (AHNAK5 per A10A2 dimer) [10]: 1.02
Kd [11]: 35 nM
Kd [12]: < 1000 nM
stoichiometry N (AHNAK5 per A10A2 dimer) [12]: 1
stoichiometry N [13]: 1
stoichiometry N (AHNAK5 per A10A2 dimer) [9]: 1

Ac-STVHEILSKLSLEGD-NH2 [annexin A2 peptide (residues 1-15)]
stoichiometry N (annexin A2 peptides per S100A10 dimer) [8]: 2

From PMC3220529 (The Journal of Biological Chemistry, 2011)
